ChEMBL document CHEMBL1152599, “Synthesis and in vitro activities of new anticancer duplex drugs linking 2'-deoxy-5-fluorouridine (5-FdU) with 3'-C-ethynylcytidine (ECyd) via a phosphodiester bonding” (2009)

What was measured:
Format in all cases: functional
CCRF-CEM = experiment: Anticancer activity against human CCRF-CEM cells after 48 hrs by sulforhodamine B assay
Summary of the method: (§1)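 NCI 60-cell-line anticancer screen. Each compound is tested at a minimum of five concentrations in 10-fold dilutions with 48 h drug exposure. Cell viability/growth is estimated by sulforhodamine B protein staining. GI50 is the log10 molar concentration giving 50% growth inhibition, read from the dose-response curves and mean graphs of the NCI data screening report. TGI was taken from double screens.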

HL-60 = experiment: Anticancer activity against human HL-60(TB) cells after 48 hrs by sulforhodamine B assay; conditions: HL-60, 48 h
Summary of the method: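 NCI 60-cell-line anticancer screen. Drugs tested at a minimum of five concentrations at 10-fold dilutions with 48 h exposure. Cell growth estimated by sulforhodamine B protein assay. GI50 is log10 of the molar concentration giving 50% growth inhibition, read from the screening data sheet, dose-response curves and mean graphs.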

K562 = experiment: Anticancer activity against human K562 cells after 48 hrs by sulforhodamine B assay; conditions: K562, 48 h; summary of the method: as §1
MOLT-4 = experiment: Anticancer activity against human MOLT4 cells after 48 hrs by sulforhodamine B assay; conditions: MOLT-4, 48 h; summary of the method: as §1
[1] = Anticancer activity against human […] cells after 48 hrs by sulforhodamine B assay; summary of the method: as §1
SR = experiment: Anticancer activity against human SR cells after 48 hrs by sulforhodamine B assay
Summary of the method: (§2)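 Tested in the NCI 60-human-tumour-cell-line screen. Compounds were applied at a minimum of five concentrations in 10-fold dilutions with 48 h exposure. Cell growth was estimated by sulforhodamine B protein staining. GI50 (log10 of molar concentration giving 50% growth inhibition) and TGI were read from the data sheets, dose-response curves and mean graphs. Some cell lines were screened twice.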

A549 = experiment: Anticancer activity against human A549 cells after 48 hrs by sulforhodamine B assay; conditions: A549, 48 h; summary of the method: as §1
EKVX = experiment: Anticancer activity against human EKVX cells after 48 hrs by sulforhodamine B assay; summary of the method: as §1
HOP-62 = experiment: Anticancer activity against human HOP62 cells after 48 hrs by sulforhodamine B assay; conditions: HOP-62, 48 h; summary of the method: as §1
LOX IMVI = experiment: Anticancer activity against human LOXIMVI cells after 48 hrs by sulforhodamine B assay; summary of the method: as §1
Malme-3M = experiment: Anticancer activity against human MALME-3M cells after 48 hrs by sulforhodamine B assay; summary of the method: as §1
M14 = experiment: Anticancer activity against human M14 cells after 48 hrs by sulforhodamine B assay; conditions: M14, 48 h; summary of the method: as §1
SK-MEL-2 = experiment: Anticancer activity against human SK-MEL-2 cells after 48 hrs by sulforhodamine B assay; conditions: SK-MEL-2, 48 h; summary of the method: as §1
SK-MEL-28 = experiment: Anticancer activity against human SK-MEL-28 cells after 48 hrs by sulforhodamine B assay; conditions: SK-MEL-28, 48 h; summary of the method: as §1
SK-MEL-5 = experiment: Anticancer activity against human SK-MEL-5 cells after 48 hrs by sulforhodamine B assay; conditions: SK-MEL-5, 48 h; summary of the method: as §1
UACC-257 = experiment: Anticancer activity against human UACC257 cells after 48 hrs by sulforhodamine B assay; conditions: UACC-257, 48 h; summary of the method: as §2
UACC-62 = experiment: Anticancer activity against human UACC62 cells after 48 hrs by sulforhodamine B assay; conditions: UACC-62, 48 h; summary of the method: as §2
IGROV-1 = experiment: Anticancer activity against human IGROV1 cells after 48 hrs by sulforhodamine B assay; conditions: IGROV-1, 48 h; summary of the method: as §1
OVCAR-3 = experiment: Anticancer activity against human OVCAR-3 cells after 48 hrs by sulforhodamine B assay; conditions: OVCAR-3, 48 h; summary of the method: as §1
OVCAR-4 = experiment: Anticancer activity against human OVCAR4 cells after 48 hrs by sulforhodamine B assay; conditions: OVCAR-4, 48 h; summary of the method: as §1
OVCAR-5 = experiment: Anticancer activity against human OVCAR5 cells after 48 hrs by sulforhodamine B assay; conditions: OVCAR-5, 48 h; summary of the method: as §1
OVCAR-8 = experiment: Anticancer activity against human OVCAR8 cells after 48 hrs by sulforhodamine B assay; conditions: OVCAR-8, 48 h; summary of the method: as §1
SK-OV-3 = experiment: Anticancer activity against human SKOV3 cells after 48 hrs by sulforhodamine B assay; conditions: SK-OV-3, 48 h; summary of the method: as §1
786-0 = experiment: Anticancer activity against human 786-0 cells after 48 hrs by sulforhodamine B assay; conditions: 786-0, 48 h; summary of the method: as §1
A498 = experiment: Anticancer activity against human A498 cells after 48 hrs by sulforhodamine B assay; conditions: A498, 48 h; summary of the method: as §1
ACHN = experiment: Anticancer activity against human ACHN cells after 48 hrs by sulforhodamine B assay; summary of the method: as §1
CAKI-1 = experiment: Anticancer activity against human Caki1 cells after 48 hrs by sulforhodamine B assay; conditions: CAKI-1, 48 h; summary of the method: as §1
RXF 393 = experiment: Anticancer activity against human RXF393 cells after 48 hrs by sulforhodamine B assay; conditions: RXF 393, 48 h; summary of the method: as §1
SN12C = experiment: Anticancer activity against human SN12C cells after 48 hrs by sulforhodamine B assay; summary of the method: as §1
TK-10 = experiment: Anticancer activity against human TK10 cells after 48 hrs by sulforhodamine B assay; conditions: TK-10, 48 h; summary of the method: as §2
UO-31 = experiment: Anticancer activity against human UO31 cells after 48 hrs by sulforhodamine B assay; conditions: UO-31, 48 h; summary of the method: as §2
PC-3 = experiment: Anticancer activity against human PC3 cells after 48 hrs by sulforhodamine B assay; conditions: PC-3, 48 h; summary of the method: as §1
DU-145 = experiment: Anticancer activity against human DU145 cells after 48 hrs by sulforhodamine B assay; conditions: DU-145, 48 h; summary of the method: as §1
MCF7 = experiment: Anticancer activity against human MCF7 cells after 48 hrs by sulforhodamine B assay; conditions: MCF7, 48 h; summary of the method: as §1
NCI/ADR-RES = experiment: Anticancer activity against human NCI/ADR-RES cells after 48 hrs by sulforhodamine B assay; summary of the method: as §1
MDA-MB-231 = experiment: Anticancer activity against human MDA-MB-231 cells after 48 hrs by sulforhodamine B assay; conditions: MDA-MB-231, 48 h; summary of the method: as §1
[2] = Anticancer activity against human Hs 578T cells after 48 hrs by sulforhodamine B assay; summary of the method: as §1
MDA-MB-435 = experiment: Anticancer activity against human MDA-MB-435 cells after 48 hrs by sulforhodamine B assay; conditions: MDA-MB-435, 48 h; summary of the method: as §1
MDA-N = experiment: Anticancer activity against human MDA-N cells after 48 hrs by sulforhodamine B assay; summary of the method: as §1
BT-549 = experiment: Anticancer activity against human BT549 cells after 48 hrs by sulforhodamine B assay; conditions: BT-549, 48 h; summary of the method: as §1
T47D = experiment: Anticancer activity against human T47D cells after 48 hrs by sulforhodamine B assay; summary of the method: as §2
HOP-92 = experiment: Anticancer activity against human HOP92 cells after 48 hrs by sulforhodamine B assay; conditions: HOP-92, 48 h; summary of the method: as §1
NCI-H226 = experiment: Anticancer activity against human NCI-H226 cells after 48 hrs by sulforhodamine B assay; conditions: NCI-H226, 48 h; summary of the method: as §1
NCI-H23 = experiment: Anticancer activity against human NCI-H23 cells after 48 hrs by sulforhodamine B assay; conditions: NCI-H23, 48 h; summary of the method: as §1
NCI-H322M = experiment: Anticancer activity against human NCI-H322M cells after 48 hrs by sulforhodamine B assay; summary of the method: as §1
NCI-H460 = experiment: Anticancer activity against human NCI-H460 cells after 48 hrs by sulforhodamine B assay; conditions: NCI-H460, 48 h; summary of the method: as §1
NCI-H522 = experiment: Anticancer activity against human NCI-H522 cells after 48 hrs by sulforhodamine B assay; conditions: NCI-H522, 48 h; summary of the method: as §1
COLO 205 = experiment: Anticancer activity against human COLO205 cells after 48 hrs by sulforhodamine B assay; conditions: COLO 205, 48 h; summary of the method: as §1
HCC 2998 = experiment: Anticancer activity against human HCC2998 cells after 48 hrs by sulforhodamine B assay; conditions: HCC 2998, 48 h; summary of the method: as §1
HCT-116 = experiment: Anticancer activity against human HCT116 cells after 48 hrs by sulforhodamine B assay; conditions: HCT-116, 48 h; summary of the method: as §1
HCT-15 = experiment: Anticancer activity against human HCT15 cells after 48 hrs by sulforhodamine B assay; conditions: HCT-15, 48 h; summary of the method: as §1
HT-29 = experiment: Anticancer activity against human HT-29 cells after 48 hrs by sulforhodamine B assay; conditions: HT-29, 48 h; summary of the method: as §1
KM12 = experiment: Anticancer activity against human KM12 cells after 48 hrs by sulforhodamine B assay; conditions: KM12, 48 h; summary of the method: as §1
SW-620 = experiment: Anticancer activity against human SW620 cells after 48 hrs by sulforhodamine B assay; conditions: SW-620, 48 h; summary of the method: as §2
SF-268 = experiment: Anticancer activity against human SF268 cells after 48 hrs by sulforhodamine B assay; conditions: SF-268, 48 h; summary of the method: as §1
SF-295 = experiment: Anticancer activity against human SF295 cells after 48 hrs by sulforhodamine B assay; conditions: SF-295, 48 h; summary of the method: as §1
SF-539 = experiment: Anticancer activity against human SF539 cells after 48 hrs by sulforhodamine B assay; conditions: SF-539, 48 h; summary of the method: as §1
SNB-19 = experiment: Anticancer activity against human SNB19 cells after 48 hrs by sulforhodamine B assay; conditions: SNB-19, 48 h; summary of the method: as §1
SNB-75 = experiment: Anticancer activity against human SNB75 cells after 48 hrs by sulforhodamine B assay; conditions: SNB-75, 48 h; summary of the method: as §2
U-251 = experiment: Anticancer activity against human U251 cells after 48 hrs by sulforhodamine B assay; conditions: U-251, 48 h; summary of the method: as §2

Measured: GI50

C#C[C@@]1(O)[C@@H](CO)O[C@@H](n2ccc(N)nc2=O)[C@@H]1O [TAS-106]
50.1 nM: SK-MEL-28 | OVCAR-5
10 nM: SK-MEL-5
15.8 nM: Malme-3M | TK-10 | NCI-H226 | SF-268 | SNB-75
25.1 nM: RXF 393
12.6 nM: SK-MEL-2 | IGROV-1 | [2] | MDA-N
63.1 nM: EKVX | HOP-92 | SNB-19
39.8 nM: M14 | MDA-MB-231 | BT-549 | SF-539
31.6 nM: UACC-62 | PC-3 | NCI-H23
79.4 nM: UACC-257 | OVCAR-3 | SK-OV-3
158 nM: OVCAR-4
19.9 nM: NCI-H322M | U-251
< 10 nM: all other assays above
